A selection: hits, their analogues and other compounds. The true share with any hit is near 2.9%.
Runt-CBFb FRET: Runt domain-CBFb interaction inhibition; AID 1496; Cerulean-Runt/Venus-CBFb FRET ratio 530/480, 1 h; 220,000 compounds, 0.46% hits; Q01196+Q13951; inhibition, % at 20 µM;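 active = inhibition over about 50% at 20 µM in the single-dose screen, limit read from the data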
Target sequence (Q01196 whole entry, looked up, the tested form may be a part): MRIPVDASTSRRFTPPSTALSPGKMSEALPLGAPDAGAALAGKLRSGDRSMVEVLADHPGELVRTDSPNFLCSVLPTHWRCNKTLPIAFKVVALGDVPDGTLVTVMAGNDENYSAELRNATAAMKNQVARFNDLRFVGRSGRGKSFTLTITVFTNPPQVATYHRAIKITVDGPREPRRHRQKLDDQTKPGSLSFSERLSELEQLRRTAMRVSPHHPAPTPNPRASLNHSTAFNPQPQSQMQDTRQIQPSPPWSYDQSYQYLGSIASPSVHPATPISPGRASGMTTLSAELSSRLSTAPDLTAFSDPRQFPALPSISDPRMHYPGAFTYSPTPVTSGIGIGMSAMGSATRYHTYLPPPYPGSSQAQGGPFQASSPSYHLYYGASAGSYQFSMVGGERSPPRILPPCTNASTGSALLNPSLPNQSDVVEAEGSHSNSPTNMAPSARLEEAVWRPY
Target sequence (Q13951 whole entry, looked up, the tested form may be a part): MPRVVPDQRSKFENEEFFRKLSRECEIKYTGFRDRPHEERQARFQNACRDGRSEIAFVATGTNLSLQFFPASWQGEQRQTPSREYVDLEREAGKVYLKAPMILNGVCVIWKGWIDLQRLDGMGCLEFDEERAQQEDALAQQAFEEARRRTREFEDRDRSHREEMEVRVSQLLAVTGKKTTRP
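test system = Cerulean-tagged RUNX1 Runt domain (FRET donor) fusion protein | reagent = Venus-CBFb binding partner, 100 nM | incubation = protein complex preformed 1 h, compound exposure 1 h, room temperature, dark | detection = FRET fluorescence | read-out basis = loss of energy transfer signal | controls = 5 µM unlabeled CBFb as full-inhibition high control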
M18AAP inhibitor: blocks P. falciparum M18 aspartyl aminopeptidase; inhibition, % at 7.35 µM; 290,000 compounds, 1.2% hits; recombinant PfM18AAP, H-Glu-NHMec fluorogenic cleavage;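 active = inhibition above the campaign mean inhibition over all tested compounds plus 3 SD, cut at about 28% in these data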
Runt-SMMHC FRET: Runt domain-CBFb-SMMHC interaction inhibition; Q01196+Q13951; Cerulean-Runt/Venus-CBFb-SMMHC FRET ratio 530/480, 1 h; inhibition, % at 20 µM; 220,000 compounds, 0.74% hits;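 active = mean inhibition across duplicate retests at 20 µM reaching about 50%, limit read from the data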;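 note: inhibitors lower the FRET ratio by blocking Runt binding to CBFb-SMMHC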
RBBP9 inhibitor: human RBBP9 hydrolase inhibition. O75884. recombinant RBBP9, FP-Rh probe fluorescence polarization. inhibition, % at 7.94 µM. 220,000 compounds, 0.2% hits. AID 1515;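 active = inhibition above the campaign mean of all tested compounds plus 3 SD, cut at about 14% in these data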
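Test system: recombinant human RBBP9. Quantity: 2.5 µM RBBP9 dispensing solution, before mixing. Detection: FP readout at 525/598 nm. Reagent: Serine-hydrolase probe FP-Rh, 375 nM pre-mixing. Measure: % inhibition. Control set: DMSO-treated enzyme wells and wells lacking RBBP9. Buffer or medium: Tris-NaCl-Pluronic buffer, pH 8.0. Times: preincubation 30 min plus labeling 45 min at 25 °C.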
Hck Nef HTS: human Hck-Nef kinase inhibition. P08631. Recombinant Hck-YEEI plus Nef, Z-Lyte FRET kinase assay. inhibition, % at 20 µM. 220,000 compounds, 0.68% hits;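 active = Hck-Nef kinase inhibition above about 50%, limit read from the data; inactive = inhibition below that limit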
RanGTP-Impb inh: disruptors of Ran-importin-beta complex formation – biochemical, FRET, CFP-Ran, YFP-importin-beta, homogeneous, primary screen; cell-free CFP-Ran/YFP-importin-beta FRET ratio; inhibition, % (no concentration beside the values); 300,000 compounds, 1.1% hits; AID 2216;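 active = more than half of the replicate wells show a fall in the fluorescence ratio signal beyond about 16%, limit read from the data, passing the limit was not always enough; inconclusive = exactly half of the replicate wells pass the set limit; inactive = fewer than half of replicates pass the limit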
Hits are given with their value; . = inactive; ? = inconclusive; / = no result shown.

SMILES | Runt-CBFb FRET | M18AAP inhibitor | Runt-SMMHC FRET | RBBP9 inhibitor | Hck Nef HTS | RanGTP-Impb inh
C=CCOc1ccccc1C(=O)/C=C1/C(=O)Nc2ccccc21 | / | 30.7 | / | / | / | .
COCCn1c(CCC(=O)O)ccc1-c1cccs1 | . | . | 55 | . | . | .
CCOC(=O)C1=C(O)/C(=C/c2ccc(C)o2)SC1=NC(=O)c1ccccc1C | / | . | / | . | 55.3 | /
O=C(O)/C=C/c1ccc(S(=O)(=O)Nc2ccc3[nH]c(=O)[nH]c3c2)cc1 | / | . | / | / | / | 27.1
CC1(c2nnc(-c3ccncc3)o2)CC(c2ccc(F)cc2)=NO1 (stereo unspecified) | . | / | . | / | . | .
O=C(CC1S/C(=N/N=C/c2c[nH]c3ccccc23)NC1=O)Nc1ccccc1 (stereo unspecified) | . | . | . | . | . | .
CCN1C(=O)CSc2ccc(C(=O)NCc3ccco3)cc21 | . | . | . | . | . | 23
CCN(c1cccc(C)c1)S(=O)(=O)c1c(C)[nH]c(C)c1C(=O)N1CCCCC1 | / | . | / | / | / | .
Cc1ccc2c(c1)CC1(CN2C)C(=O)OC2(CCCCC2)OC1=O | . | . | . | . | . | 25.9
Nc1c(C(=O)NCc2ccc(F)cc2)c2nc3ccccc3nc2n1CCCN1CCOCC1 | . | . | 80.9 | . | . | 87.5
COc1cccc(-n2cc(CNCc3cn(C)nc3-c3ccccc3F)cn2)c1 | . | . | . | . | . | 64.0
CCN1CCc2c(C#N)c(N3CCOCC3)nc(NCc3ccccc3)c2C1 | . | . | 58 | . | . | 28
CCCC(=O)Nc1cc2c3c(c1)C(C)C(=O)N3CCC2 (stereo unspecified) | / | . | / | / | / | .
CCCn1c(NCc2cc(C)ccc2O)nc2ccccc21 | . | 30.4 | . | . | . | 27.6
O=C(CCCn1cncn1)N1CCCC(N2CCN(c3ccccc3F)CC2)C1 (stereo unspecified) | / | . | / | / | / | .
O=C(O)c1ccccc1-c1nc2ccccc2c(=O)[nH]1 | . | . | . | . | . | 25.1
O=C(O)C1CCCCC1C(=O)Nc1cc(Cl)ccc1Cl (stereo unspecified) | . | . | . | . | . | .
O=C1/C(=C/c2ccco2)SC(=S)N1C1CCS(=O)(=O)C1 (stereo unspecified) | . | 31 | . | . | . | ?
N#Cc1c(NC(=O)CSc2ncc(-c3ccccc3)n2CC2CCCO2)sc2c1CCCC2 (stereo unspecified) | . | . | 73 | . | . | .
O=c1n(Cc2ccccc2Cl)nc2n1-c1ccccc1SC2 | . | . | . | . | . | .
COc1ccc(CNC(=O)c2c(N)n(CCCN3CCOCC3)c3nc4ccccc4nc23)cc1 | . | . | 80.9 | . | . | 96.7
CC1Oc2ccccc2N(CC(=O)NC2CCCCC2)C1=O (stereo unspecified) | / | . | / | / | / | .
Cc1cccc(C)c1NC(=O)/C(C#N)=C/c1ccc(-c2ccc(C(=O)O)cc2)o1 | / | . | / | / | / | 37
CCOC(=O)COn1c(=O)c(-c2cccs2)[n+]([O-])c2ccccc21 | . | . | . | . | . | .
CCCc1cc(NCCCCO)n2c(nc3ccccc32)c1C#N | . | . | 54 | . | 97 | 43
SMILES | Runt-CBFb FRET | M18AAP inhibitor | Runt-SMMHC FRET | RBBP9 inhibitor | Hck Nef HTS | RanGTP-Impb inh
COc1cc(/C=C2/C(=O)c3cccc([N+](=O)[O-])c3C2=O)c(Br)cc1O | . | 30 | . | . | . | /
CCOc1ccc(N/C(=C(/C(Cl)=C(Cl)Cl)[N+](=O)[O-])n2cncn2)cc1 | . | 78.1 | . | . | . | .
O=C(NC(=S)Nc1cccc2ncccc12)c1ccco1 | . | . | . | . | . | .
CC1CN(Cc2c(O)ccc3c(=O)c(-c4ccccc4)coc23)CC(C)O1 (stereo unspecified) | / | . | / | . | . | .
Cc1cccc(C(=O)N/N=C/c2coc3ccccc3c2=O)c1 | / | . | / | / | / | .
CN(Cc1ccccc1)S(=O)(=O)c1ccc(NC(=O)c2ccccc2C(=O)O)cc1 | / | / | / | / | / | .

Screens deposited in PubChem BioAssay by several laboratories.
